Compound activity from PubChem.
Shown are actives, neighbours in structure and some others; about 1.3% of the full set was active somewhere.
DAGLB inh = diacylglycerol lipase beta (human) inhibition | AID 504411 | Q8NCG7 | HEK293T DAGLB membrane lysate, EnzChek fluorogenic substrate | actives 0.059% (n = 340,000) | inhibition, % at 5.17 µM; in the data active = inhibition above about 34%
MT1-MMP act inh = MT1-MMP (human) activation inhibition | P50281 | HT1080 RFP-PRO-GFP cells, GFP/RFP ratio fluorescence, overnight; percent of plate control window, DMSO zero | GFP/RFP ratio change, % at 20 µM | actives 0.061% (n = 360,000) | AID 651647;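 active = GFP/RFP ratio change of at least 30% with cell ATP level not reduced by more than half and red fluorescence within 50% of control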
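Compound: 20 µM single dose, 1% DMSO / System: HT1080 RFP-PRO-GFP cells / Controls: DMSO and RFP-L50D-GFP cell wells / Read-out basis: GFP/RFP fluorescence ratio / Schedule: overnight compound exposure at 37 °C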
TMEM16A inh = blocks the mouse calcium-activated chloride channel TMEM16A. actives 1.2% (n = 310,000). normalized B-score (activity score, 25-100; higher = stronger inhibition) at 10 µM. Q8BHY3. HEK293 TMEM16A/YFP iodide influx fluorescence, ionomycin;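 active = ratio plate-corrected score three or more library SD toward inhibition, starting fluorescence score within five deviations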;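 note: score derived from kinetic fluorescence span divided by baseline fluorescence per well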
ANO1 activ = activators or potentiators of mouse TMEM16A chloride channel; HEK293 TMEM16A/YFP-H148Q/I152L, iodide quench fluorescence; active compounds read low; actives 0.3% (n = 340,000); B-score at 10 µM; Q8BHY3; AID 623877;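 active = fluorescence-ratio B-score plate-corrected deviation score at least 3 library SD below zero, with starting fluorescence score within 5 deviations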;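 note: channel opened by trigger with iodide after compound preincubation; score built on the fluorescence ratio of max minus min over baseline; more negative score means more quench and so TMEM16A activation or potentiation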
TMEM16A reconf = TMEM16A (mouse) chloride channel inhibition, re-confirmation; shares compounds with TMEM16A inh; HEK293 TMEM16A/YFP-H148Q, iodide quench fluorescence; ionomycin added to raise cell calcium; inhibition, % at 10 µM; actives 39% (n = 2,300);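 active = mean duplicate percent inhibition, scaled so buffer wells are 0 and the reference blocker 100, over three buffer SD above buffer mean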
TMEM16A Ca cntr = calcium mobilization counter-screen hit for TMEM16A inhibitor series; shares compounds with TMEM16A inh; TMEM16A/YFP HEK293, Fluo4 calcium mobilization; calcium response (% of ionomycin), % at 10 µM; actives 2% (n = 2,300); AID 652231;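 active = duplicate-averaged calcium signal over 20% of the ionomycin maximum, relative to buffer baseline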;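 note: each well's signal is peak minus trough fluorescence divided by its pre-addition baseline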
Parental YFP cnt = counter-screen for TMEM16A inhibitors: effect in parental YFP-HEK293 cells; shares compounds with TMEM16A inh; iodide YFP quench, ionomycin; YFP ratio F(max-min)/F0 at 10 µM; 2,300 tested, under 10 active;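 active = yellow fluorescent protein signal ratio exceeding the buffer control mean by over 5 SD of those controls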;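 note: ratio is mean of duplicate wells from kinetic YFP trace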
ClC-1 inh = rat ClC-1 inhibition, TMEM16A specificity screen. CHO ClC-1-YFP, iodide influx fluorescence quench; iodide control reads 0, buffer control 100. shares compounds with TMEM16A inh. ratio percent, % at 10 µM. 2,300 tested, under 10 active;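 active = duplicate-mean ratio percent above the mean of iodide-only control wells, which defines zero, plus 5 of their SD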;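 note: higher percent means stronger block of ClC-1 iodide influx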
Each line names hits and unclear results; the compound was inactive in the other large screens (follow-up assays come after a bar, where shown).

FC(F)(F)c1ccc(N2CCN(c3cc(-c4ccccc4)nc4ncnn34)CC2)nc1	TMEM16A inh 100 | TMEM16A reconf 35.5% | TMEM16A Ca cntr inactive | Parental YFP cnt inactive | ClC-1 inh inactive
O=C(Oc1ccccc1)c1ccccc1OS(=O)(=O)c1ccccc1	TMEM16A inh 100 | TMEM16A reconf inactive | TMEM16A Ca cntr inactive | Parental YFP cnt inactive | ClC-1 inh inactive
CCOc1ccccc1C(=O)OC(C)C(=O)Nc1ccc(S(=O)(=O)N2CCCC2)cc1 (stereo not given)	none (no result: TMEM16A inh)
Cc1ccc2c(c1)[nH]c1c(N3CCN(Cc4ccccc4)CC3)ncnc12	TMEM16A inh 25 | TMEM16A reconf 25% | TMEM16A Ca cntr inactive | Parental YFP cnt inactive | ClC-1 inh inactive
CCOC(=O)N1CCN(C(=O)C[C@@H]2C[C@@]3(C(=O)OC)CC(C)(C)CC=C3N(Cc3cccc4ccccc34)C2=O)CC1	none (no result: DAGLB inh, TMEM16A inh, ANO1 activ)
N#CCC(=O)Nc1ccc(C(=O)OCC(=O)Nc2ccccc2-c2ccccc2)cc1	TMEM16A inh 100 (no result: DAGLB inh) | TMEM16A reconf inactive | TMEM16A Ca cntr inactive | Parental YFP cnt inactive | ClC-1 inh inactive
COc1ccc(CNC(=O)c2csc(Cc3ccc(Cl)cc3)n2)cc1	TMEM16A inh 100 | TMEM16A reconf inactive | TMEM16A Ca cntr inactive | Parental YFP cnt inactive | ClC-1 inh inactive
O=C(CSc1nc2ccccc2o1)Nc1nc(-c2ccccc2)cs1	TMEM16A inh 100 | TMEM16A reconf 48% | TMEM16A Ca cntr inactive | Parental YFP cnt inactive | ClC-1 inh inactive
O=C1CC(SC(=S)C2CCCC2=O)C(=O)N1 (stereo not given)	none (no result: TMEM16A inh, ANO1 activ)
COc1ccc(C)cc1NC(=O)NCCC1=CCCCC1	TMEM16A inh 100 | TMEM16A reconf inactive | TMEM16A Ca cntr inactive | Parental YFP cnt inactive | ClC-1 inh inactive
CC(C)CNC(=S)N1CCC(c2nc(-c3ccc(F)cc3)no2)CC1	TMEM16A inh 100 | TMEM16A reconf inactive | TMEM16A Ca cntr inactive | Parental YFP cnt inactive | ClC-1 inh inactive
CC(C)(C)c1ccc(C(=O)NCCC(=O)N2CCCC2)cc1	none
CCOC(=O)c1ccc(NC(=S)N2CCN(C)CC2)cc1	TMEM16A inh 25 | TMEM16A reconf inactive | TMEM16A Ca cntr inactive | Parental YFP cnt inactive | ClC-1 inh inactive
O=C(Nc1ccc(Cl)cc1)NC1CCCC1Cc1ccco1 (stereo not given)	none
COc1ccc(N(CC(=O)NC2CC3CCC2C3)S(=O)(=O)c2ccc(C)cc2)cc1Cl (stereo not given)	none (no result: TMEM16A inh, ANO1 activ)
CCSc1nnc(NC(=O)C(C)(C(F)(F)F)C(F)(F)F)s1	none
Cc1ccc(-c2noc(CCCC(=O)NC3CCCCC3)n2)cc1	TMEM16A inh 25 | TMEM16A reconf inactive | TMEM16A Ca cntr inactive | Parental YFP cnt inactive | ClC-1 inh inactive
Cc1cccc(NC(=O)c2ccc(NS(=O)(=O)c3cccc4cccnc34)cc2)c1	none (no result: TMEM16A inh)
CCOC(=O)c1sc(NC(=O)c2cccc(S(=O)(=O)N3CCc4ccccc43)c2)c(C#N)c1C	TMEM16A inh 25 | TMEM16A reconf 25.5% | TMEM16A Ca cntr inactive | Parental YFP cnt inactive | ClC-1 inh inactive
O=C(Nc1cccc(Br)c1)c1cc2ccccc2o1	TMEM16A inh 25 | TMEM16A reconf inactive | TMEM16A Ca cntr inactive | Parental YFP cnt inactive | ClC-1 inh inactive
CC(=O)C[C@H]1SC[C@@H](C(C)C)N1S(=O)(=O)c1ccc(C)cc1	none (no result: DAGLB inh, TMEM16A inh, ANO1 activ)
COc1ccc(NC(=O)c2csc(Cc3ccc(Cl)cc3)n2)cc1	TMEM16A inh 100 | TMEM16A reconf inactive | TMEM16A Ca cntr inactive | Parental YFP cnt inactive | ClC-1 inh inactive
